Measured values reported in ChEMBL document CHEMBL5303300, “EUbOPEN Chemogenomics Library - Multiplex” (2023).
Several values for one entry are separate records, joined by “and”; a condition that tells them apart may be missing. Identical values can stand only once.

Tested on: HEK-293T
Experiment: Multiplex assay against HEK293T
Type: toxicity, cell-based
Conditions: human, number of replicates 2
Procedure, shortened: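 Tubulin, mitochondrial-mass and membrane-permeability phenotypes are per cents of healthy-nucleus cells. Cells were gated by CellPathfinder machine learning into Hoechst high-intensity objects or normal cells, normal cells into healthy, pyknosed or fragmented nuclei, and pyknosed cells into mitotic or apoptotic. Before that, live cells stained at seeding with Hoechst33342, BioTracker Green Microtubule Cytoskeleton Dye, MitoTracker Red and Annexin V Alexa Fluor 680 were imaged on a CQ1 microscope at 37°C and 5% CO2 after compound addition.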

[1] = 12 h, 1 µM, compound concentration 1 uM
[2] = 12 h, 10 µM, compound concentration 10 uM
[3] = 24 h, 1 µM, compound concentration 1 uM
[4] = 24 h, 10 µM, compound concentration 10 uM
[5] = 48 h, 1 µM, compound concentration 1 uM
[6] = 48 h, 10 µM, compound concentration 10 uM

With Cc1c(C(=O)Nc2ccc(N3C[C@@H](C)O[C@@H](C)C3)nc2)cccc1-c1ccc(OC(F)(F)F)cc1 [SONIDEGIB] the “Population Apoptotic (%)” value [1] was 36% and 33%, the “Population Fragmented Nuclei (%)” value [1] was 3% and the “Population Healthy Nuclei (%)” value [1] was 85% and 86%. For the same molecule, the “Population Hoechst High Intensity Objects (%)” value [1] was 3% and 6%, the “Population Membrane Permeable-Phenotype (%)” value [1] was 3% and the “Population Mitochondria Different-Phenotype (%)” value [1] was 12%. For the same molecule, the “Population Mitotic Cells (%)” value [1] was 63% and 66%, the “Population Normal (%)” value [1] was 96% and 93% and the “Population Pyknosed Nuclei (%)” value [1] was 11% and 9%. The “Population Tubulin-Different-Phenotype (%)” value [1] was 43% and 46%, the “Total Cell Count” value [1] was 668 and 769 and the “Population Apoptotic (%)” value [2] was 55% and 57%. For the same molecule, the “Population Fragmented Nuclei (%)” value [2] was 3% and 4%, the “Population Healthy Nuclei (%)” value [2] was 84% and 85% and the “Population Hoechst High Intensity Objects (%)” value [2] was 7% and 10%. For the same molecule, the “Population Membrane Permeable-Phenotype (%)” value [2] was 3% and 1%, the “Population Mitochondria Different-Phenotype (%)” value [2] was 18% and 15% and the “Population Mitotic Cells (%)” value [2] was 44% and 42%. The “Population Normal (%)” value [2] was 92% and 89%, the “Population Pyknosed Nuclei (%)” value [2] was 11% and 10% and the “Population Tubulin-Different-Phenotype (%)” value [2] was 56% and 45%. The “Total Cell Count” value [2] was 652 and 496, the “Population Apoptotic (%)” value [3] was 39% and 27% and the “Population Fragmented Nuclei (%)” value [3] was 3% and 4%. The “Population Healthy Nuclei (%)” value [3] was 90% and 89%, the “Population Hoechst High Intensity Objects (%)” value [3] was 6% and 7% and the “Population Membrane Permeable-Phenotype (%)” value [3] was 3% and 2%. For the same molecule, the “Population Mitochondria Different-Phenotype (%)” value [3] was 5% and 3%, the “Population Mitotic Cells (%)” value [3] was 60% and 72% and the “Population Normal (%)” value [3] was 93% and 92%. The “Population Pyknosed Nuclei (%)” value [3] was 6% and 5%, the “Population Tubulin-Different-Phenotype (%)” value [3] was 30% and 33% and the “Total Cell Count” value [3] was 984 and 1195. The “Population Apoptotic (%)” value [4] was 53% and 55%, the “Population Fragmented Nuclei (%)” value [4] was 6% and 7% and the “Population Healthy Nuclei (%)” value [4] was 83%. The “Population Hoechst High Intensity Objects (%)” value [4] was 6% and 8%, the “Population Membrane Permeable-Phenotype (%)” value [4] was 3% and the “Population Mitochondria Different-Phenotype (%)” value [4] was 5%. The “Population Mitotic Cells (%)” value [4] was 46% and 45%, the “Population Normal (%)” value [4] was 93% and 91% and the “Population Pyknosed Nuclei (%)” value [4] was 9%. For the same molecule, the “Population Tubulin-Different-Phenotype (%)” value [4] was 30% and 28%, the “Total Cell Count” value [4] was 975 and 681 and the “Population Apoptotic (%)” value [5] was 17% and 12%. For the same molecule, the “Population Fragmented Nuclei (%)” value [5] was 12%, the “Population Healthy Nuclei (%)” value [5] was 84% and the “Population Hoechst High Intensity Objects (%)” value [5] was 7% and 10%. For the same molecule, the “Population Membrane Permeable-Phenotype (%)” value [5] was 5% and 4%, the “Population Mitochondria Different-Phenotype (%)” value [5] was 0% and the “Population Mitotic Cells (%)” value [5] was 82% and 87%. The “Population Normal (%)” value [5] was 92% and 89%, the “Population Pyknosed Nuclei (%)” value [5] was 3% and the “Population Tubulin-Different-Phenotype (%)” value [5] was 12% and 15%. The “Total Cell Count” value [5] was 2699 and 2880, the “Population Apoptotic (%)” value [6] was 14% and 19% and the “Population Fragmented Nuclei (%)” value [6] was 13% and 10%. For the same molecule, the “Population Healthy Nuclei (%)” value [6] was 83% and 86%, the “Population Hoechst High Intensity Objects (%)” value [6] was 8% and 7% and the “Population Membrane Permeable-Phenotype (%)” value [6] was 4% and 5%. For the same molecule, the “Population Mitochondria Different-Phenotype (%)” value [6] was 0%, the “Population Mitotic Cells (%)” value [6] was 85% and 80% and the “Population Normal (%)” value [6] was 91% and 92%. For the same molecule, the “Population Pyknosed Nuclei (%)” value [6] was 2% and 3%, the “Population Tubulin-Different-Phenotype (%)” value [6] was 12% and 8% and the “Total Cell Count” value [6] was 2536 and 1733.
Cc1ccc2c(c1CCC(=O)O)CC[C@@H](NS(=O)(=O)c1ccc(Cl)cc1)C2 [TERUTROBAN] was tested, and the “Population Apoptotic (%)” value [1] was 59% and 56%, the “Population Fragmented Nuclei (%)” value [1] was 2% and 4% and the “Population Healthy Nuclei (%)” value [1] was 81%. The “Population Hoechst High Intensity Objects (%)” value [1] was 7%, the “Population Membrane Permeable-Phenotype (%)” value [1] was 3% and 2% and the “Population Mitochondria Different-Phenotype (%)” value [1] was 20% and 14%. The “Population Mitotic Cells (%)” value [1] was 40% and 43%, the “Population Normal (%)” value [1] was 92% and the “Population Pyknosed Nuclei (%)” value [1] was 15% and 14%. The “Population Tubulin-Different-Phenotype (%)” value [1] was 47%, the “Total Cell Count” value [1] was 534 and 671 and the “Population Apoptotic (%)” value [2] was 55% and 71%. For the same molecule, the “Population Fragmented Nuclei (%)” value [2] was 5% and 3%, the “Population Healthy Nuclei (%)” value [2] was 77% and 81% and the “Population Hoechst High Intensity Objects (%)” value [2] was 8%. The “Population Membrane Permeable-Phenotype (%)” value [2] was 4% and 1%, the “Population Mitochondria Different-Phenotype (%)” value [2] was 24% and 20% and the “Population Mitotic Cells (%)” value [2] was 44% and 28%. For the same molecule, the “Population Normal (%)” value [2] was 91%, the “Population Pyknosed Nuclei (%)” value [2] was 17% and 15% and the “Population Tubulin-Different-Phenotype (%)” value [2] was 70% and 50%. The “Total Cell Count” value [2] was 599 and 487, the “Population Apoptotic (%)” value [3] was 65% and 40% and the “Population Fragmented Nuclei (%)” value [3] was 7% and 6%. The “Population Healthy Nuclei (%)” value [3] was 81% and 86%, the “Population Hoechst High Intensity Objects (%)” value [3] was 6% and 9% and the “Population Membrane Permeable-Phenotype (%)” value [3] was 3%. For the same molecule, the “Population Mitochondria Different-Phenotype (%)” value [3] was 6% and 5%, the “Population Mitotic Cells (%)” value [3] was 35% and 59% and the “Population Normal (%)” value [3] was 93% and 90%. The “Population Pyknosed Nuclei (%)” value [3] was 10% and 6%, the “Population Tubulin-Different-Phenotype (%)” value [3] was 30% and 25% and the “Total Cell Count” value [3] was 837 and 1016. The “Population Apoptotic (%)” value [4] was 58% and 52%, the “Population Fragmented Nuclei (%)” value [4] was 9% and 6% and the “Population Healthy Nuclei (%)” value [4] was 79% and 84%. For the same molecule, the “Population Hoechst High Intensity Objects (%)” value [4] was 8% and 9%, the “Population Membrane Permeable-Phenotype (%)” value [4] was 2% and 3% and the “Population Mitochondria Different-Phenotype (%)” value [4] was 9% and 7%. For the same molecule, the “Population Mitotic Cells (%)” value [4] was 41% and 47%, the “Population Normal (%)” value [4] was 91% and 90% and the “Population Pyknosed Nuclei (%)” value [4] was 11% and 9%. The “Population Tubulin-Different-Phenotype (%)” value [4] was 44% and 35%, the “Total Cell Count” value [4] was 911 and 714 and the “Population Apoptotic (%)” value [5] was 11%. For the same molecule, the “Population Fragmented Nuclei (%)” value [5] was 12% and 9%, the “Population Healthy Nuclei (%)” value [5] was 82% and 86% and the “Population Hoechst High Intensity Objects (%)” value [5] was 7% and 9%. For the same molecule, the “Population Membrane Permeable-Phenotype (%)” value [5] was 4% and 7%, the “Population Mitochondria Different-Phenotype (%)” value [5] was 0% and 1% and the “Population Mitotic Cells (%)” value [5] was 88%. The “Population Normal (%)” value [5] was 92% and 90%, the “Population Pyknosed Nuclei (%)” value [5] was 4% and 3% and the “Population Tubulin-Different-Phenotype (%)” value [5] was 12% and 11%. The “Total Cell Count” value [5] was 2114 and 2407, the “Population Apoptotic (%)” value [6] was 26% and 21% and the “Population Fragmented Nuclei (%)” value [6] was 14% and 10%. For the same molecule, the “Population Healthy Nuclei (%)” value [6] was 80% and 86%, the “Population Hoechst High Intensity Objects (%)” value [6] was 9% and 8% and the “Population Membrane Permeable-Phenotype (%)” value [6] was 6% and 5%. The “Population Mitochondria Different-Phenotype (%)” value [6] was 1%, the “Population Mitotic Cells (%)” value [6] was 73% and 78% and the “Population Normal (%)” value [6] was 90% and 91%. The “Population Pyknosed Nuclei (%)” value [6] was 5% and 3%, the “Population Tubulin-Different-Phenotype (%)” value [6] was 20% and 15% and the “Total Cell Count” value [6] was 1958 and 1618.
